Values joined by “and” are separate entries in the source; they are usually repeats but may differ in a detail not shown here. Equal values may be shown once. Active and inactive are the calls of the source.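 The calls were made as follows: active = lowers KCNQ2 potassium channel current at one or more tested doses and a dose response curve can be fitted; inactive = no current drop at any dose, or no curve.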
Biological target: Potassium voltage-gated channel subfamily KQT member 2 (Rattus norvegicus) (UniProt O88943)
Sequence (O88943 whole entry, looked up): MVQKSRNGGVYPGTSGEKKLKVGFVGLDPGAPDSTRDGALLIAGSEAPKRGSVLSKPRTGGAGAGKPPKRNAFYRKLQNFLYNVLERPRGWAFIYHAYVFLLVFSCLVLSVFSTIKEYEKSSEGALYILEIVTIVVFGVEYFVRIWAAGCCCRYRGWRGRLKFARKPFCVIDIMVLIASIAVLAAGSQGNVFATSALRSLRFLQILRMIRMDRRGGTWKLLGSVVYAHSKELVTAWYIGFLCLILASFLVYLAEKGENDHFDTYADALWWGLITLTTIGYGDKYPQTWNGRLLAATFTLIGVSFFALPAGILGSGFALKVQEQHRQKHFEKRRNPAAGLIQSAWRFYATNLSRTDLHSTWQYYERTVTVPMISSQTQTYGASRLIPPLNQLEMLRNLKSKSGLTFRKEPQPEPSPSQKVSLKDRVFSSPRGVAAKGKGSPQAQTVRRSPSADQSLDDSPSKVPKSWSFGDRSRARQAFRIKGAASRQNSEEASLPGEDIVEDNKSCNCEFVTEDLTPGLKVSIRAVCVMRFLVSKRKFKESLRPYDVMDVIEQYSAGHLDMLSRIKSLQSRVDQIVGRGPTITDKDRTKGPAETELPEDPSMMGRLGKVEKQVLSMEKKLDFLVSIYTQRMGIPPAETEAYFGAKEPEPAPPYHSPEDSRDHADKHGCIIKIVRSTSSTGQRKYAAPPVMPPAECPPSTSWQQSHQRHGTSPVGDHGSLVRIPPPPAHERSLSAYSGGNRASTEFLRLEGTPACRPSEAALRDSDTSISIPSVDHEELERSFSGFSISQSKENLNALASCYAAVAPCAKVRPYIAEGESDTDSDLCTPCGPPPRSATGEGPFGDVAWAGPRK
Assay: KCNQ2 channel current inhibitors, SAR follow-up, orthogonal assay for KCNQ2 inhibitor project, automated electrophysiology, CHO cells (AID 504837)
Conditions: automated patch clamp current; for current change, negative = inhibition: at 30 µM (top of the series)
Method in brief: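 Material: KCNQ2-expressing CHO cells; Probe or stimulus: 2,000 ms depolarization to +40 mV from -90 mV; Dosing: multiple compound concentrations; Measured by: automated perforated-patch clamp (amphotericin B), steady-state current at +40 mV; Measure: percent change in steady-state KCNQ2 current, post- versus pre-compound; Repeats: four replicates per concentration.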

Structure (SMILES)	current change, negative = inhibition	IC50
O=C(CC1CCCCC1)NCC(c1cccs1)N1CCOCC1 (configuration not stated)	–	1.73 µM
O=C(NCC(c1cccs1)N1CCOCC1)C1COc2ccc(Cl)cc2C1 (configuration not stated)	–	3.2 µM
Cc1ccc(OCCC(=O)NCC(c2cccs2)N2CCOCC2)cc1 (configuration not stated)	inactive	8.98 µM
CN1CCN(C(CNC(=O)CC(C)(C)C)c2cccs2)CC1 (configuration not stated)	inactive	–
O=C(NC[C@@H](c1cccs1)N1CCOCC1)C12CC3CC(CC(C3)C1)C2	–	0.14 µM
CC(C)(C)C(=O)NCC(c1cccs1)N1CCOCC1 (configuration not stated)	inactive	–
CC(C)(C)c1ccc(OCCC(=O)NCC(c2cccs2)N2CCOCC2)cc1 (configuration not stated)	inactive	–
CC1(C(=O)NCC(c2cccs2)N2CCOCC2)CC1(Cl)Cl (configuration not stated)	–	9.51 µM
CCC(CC)C(=O)NCC(c1ccco1)N1CCOCC1 (configuration not stated)	inactive	–
Cc1ccc(OCC(=O)NCC(c2cccs2)N2CCOCC2)cc1 (configuration not stated)	inactive	–
CC(C)CC(=O)NCC(c1cccs1)N1CCOCC1 (configuration not stated)	inactive	–
O=C(NCC(c1ccco1)N1CCOCC1)C(c1ccccc1)c1ccccc1 (configuration not stated)	–	1.2 µM
O=C(NCC(c1ccco1)N1CCOCC1)C1CCCCC1 (configuration not stated)	inactive	–
CC(C)C(=O)NCC(c1cccs1)N1CCOCC1 (configuration not stated)	inactive	–
CC1Oc2ccccc2OC1C(=O)NCC(c1cccs1)N1CCOCC1 (configuration not stated)	–	8.36 µM
CCCCC1CCC(C(=O)NCC(c2ccco2)N2CCOCC2)CC1 (configuration not stated)	inactive	–
O=C(NCC(c1cccs1)N1CCOCC1)C1CCCCC1 (configuration not stated)	–	2.93 µM

Second part, the compound after the results:

current change, negative = inhibition	IC50	Structure (SMILES)
inactive	–	COc1ccccc1C(=O)NCC(c1cccs1)N1CCOCC1 (configuration not stated)
–	0.91 µM and 0.44 µM	O=C(NCC(c1cccs1)N1CCOCC1)C12CC3CC(CC(C3)C1)C2 (configuration not stated)
–	8.48 µM	O=C(NC[C@H](c1cccs1)N1CCOCC1)C12CC3CC(CC(C3)C1)C2
inactive	–	Cc1ccc(C(CNC(=O)C2(C)CC2(Cl)Cl)N2CCOCC2)o1 (configuration not stated)
inactive	–	Cc1ccc(C(CNC(=O)C2CCC2)N2CCOCC2)o1 (configuration not stated)
inactive	–	CCCCC1CCC(C(=O)NC[C@@H](c2ccco2)N2CCOCC2)CC1 (some centres not stated)
inactive	–	CC(C)(C)C1CCC(C(=O)NCC(c2cccs2)N2CCOCC2)CC1 (configuration not stated)
inactive	–	O=C(NCC(c1ccco1)N1CCOCC1)C1CC1 (configuration not stated)
inactive	–	CN1CCN(C(CNC(=O)C23CC4CC(CC(C4)C2)C3)c2cccs2)CC1 (configuration not stated)
